Experimental data published in ChEMBL document CHEMBL4373644, “Fungal natural alkaloid schizocommunin activates the aryl hydrocarbon receptor pathway” (Medchemcomm, 2019).

Tests used:
[1] = molecular target: T1, AhR (aryl hydrocarbon receptor) (Homo sapiens, UniProt P35869); assay: Agonist activity at AhR in human HuH7 cells at 10 uM after 24 hrs by renilla luciferase reporter gene assay relative to control; type: cell-based; details: read-out: FC
T1 sequence (P35869 whole entry): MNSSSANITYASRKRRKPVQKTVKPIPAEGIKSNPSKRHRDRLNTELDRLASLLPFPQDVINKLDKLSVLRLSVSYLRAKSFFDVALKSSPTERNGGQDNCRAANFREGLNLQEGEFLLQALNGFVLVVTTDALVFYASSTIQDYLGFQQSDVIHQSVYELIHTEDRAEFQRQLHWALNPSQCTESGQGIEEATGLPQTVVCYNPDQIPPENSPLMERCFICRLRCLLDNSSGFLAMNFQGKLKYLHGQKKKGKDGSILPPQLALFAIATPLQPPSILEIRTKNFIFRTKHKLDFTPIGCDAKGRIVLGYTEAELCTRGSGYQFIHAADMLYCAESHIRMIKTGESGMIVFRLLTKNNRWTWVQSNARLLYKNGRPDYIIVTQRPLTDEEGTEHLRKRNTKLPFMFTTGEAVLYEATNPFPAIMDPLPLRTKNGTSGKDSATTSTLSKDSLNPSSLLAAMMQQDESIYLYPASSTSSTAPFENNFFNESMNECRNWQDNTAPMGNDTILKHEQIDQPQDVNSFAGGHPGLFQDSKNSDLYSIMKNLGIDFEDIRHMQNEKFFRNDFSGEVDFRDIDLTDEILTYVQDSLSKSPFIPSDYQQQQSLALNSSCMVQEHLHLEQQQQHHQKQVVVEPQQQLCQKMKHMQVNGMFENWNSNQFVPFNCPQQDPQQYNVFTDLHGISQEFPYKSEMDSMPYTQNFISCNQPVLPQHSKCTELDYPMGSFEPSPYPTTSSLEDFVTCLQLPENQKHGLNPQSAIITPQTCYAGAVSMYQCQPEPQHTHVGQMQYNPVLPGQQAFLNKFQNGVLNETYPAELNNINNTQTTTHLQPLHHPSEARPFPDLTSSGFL
Summary of the method: (§1)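 Huh7 cells seeded 20 000 per well, next day co-transfected with XRE-driven firefly luciferase (pGL4.43 luc2P/XRE) and Renilla plasmids by lipofection. A day later treated 24 h at 0.1, 0.5, 5 or 10 μM, 1% final DMSO, then lysed. Luciferase read in technical triplicate; signal normalised to Renilla and to DMSO vehicle.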

[2] = molecular target: T2, Aryl hydrocarbon receptor (Homo sapiens, UniProt P35869); assay: Agonist activity at AhR in human HuH7 cells assessed as increase in UGT1A expression at 10 uM after 24 hrs by RT-qPCR analysis; type: ADME, cell-based
T2 sequence (P35869 whole entry): T1 sequence (P35869 whole entry)
Summary of the method: (§2)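 Huh7 hepatoma cells in DMEM with 10% FBS at 37 °C, seeded 2.75 × 10^5 per well the day before. Exposed 24 h to 10 μM or 0.5 μM compound, 0.1% final DMSO, against DMSO-only mock. RT-qPCR with 18S rRNA normalisation; fold change by 2–ΔΔCt relative to mock; n = 5; unpaired two-tailed t-test, p < 0.05.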

[3] = molecular target: T2, Aryl hydrocarbon receptor; assay: Agonist activity at AhR in human HuH7 cells assessed as increase in CYP1B1 expression at 10 uM after 24 hrs by RT-qPCR analysis; type: ADME, cell-based; summary of the method: as §2
[4] = molecular target: T2, Aryl hydrocarbon receptor; assay: Agonist activity at AhR in human HuH7 cells after 24 hrs by renilla luciferase reporter gene assay; type: cell-based; summary of the method: as §1
[5] = molecular target: T3, CYP1A1 (via AhR) (Homo sapiens, UniProt P35869); assay: Agonist activity at AhR in human HuH7 cells assessed as increase in CYP1A1 expression at 10 uM after 24 hrs by microarray analysis relative to control; type: ADME, cell-based; details: read-out: FC
T3 sequence (P35869 whole entry): T1 sequence (P35869 whole entry)
Summary of the method: (§3)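 Transcriptome screen in Huh7 cells seeded 2.75 × 10^5 per well and treated 24 h with 10 μM or 0.5 μM compound (0.1% final DMSO) or DMSO mock. RNA isolated by column kit and profiled on microarray; expression given as fold change versus mock.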

[6] = molecular target: T2, Aryl hydrocarbon receptor; assay: Agonist activity at AhR in human HuH7 cells assessed as reduction in ALDH3A1 expression at 10 uM after 24 hrs by q-RT-PCR analysis relative to control; type: cell-based; summary of the method: as §2
[7] = molecular target: T2, Aryl hydrocarbon receptor; assay: Agonist activity at AhR in human A549 cells assessed as increase in UGT1A expression at 10 uM after 24 hrs by RT-qPCR analysis; type: ADME, cell-based; details: a549, 24 h
Summary of the method: (§4)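 A549 lung carcinoma cells grown at 37 °C in DMEM with 10% FBS, seeded 2.75 × 10^5 per well one day ahead. Treated 24 h with 10 μM or 0.5 μM compound in 0.1% final DMSO; mock was DMSO only. RNA then analysed by RT-qPCR, normalised to 18S rRNA, 2–ΔΔCt fold change vs mock; n = 3; two-tailed unpaired t-test, p < 0.05.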

[8] = system: Huh-7; assay: Cytotoxicity against human HuH7 cells assessed as reduction in metabolic activity after 24 hrs by MTT assay; type: ADME, cell-based; details: Huh-7, 24 h
Summary of the method: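 Huh7 cells seeded 10 000 per well, next day given serial dilutions of 0.012–200 μM (2% final DMSO) for 24 h. After a PBS wash, cells incubated 3 h with MTT at 2.5 mg mL–1; crystals dissolved in DMSO, absorbance read at 562 nm and normalised to mock; EC50 from dose–response curve.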

[9] = molecular target: T2, Aryl hydrocarbon receptor; assay: Agonist activity at AhR in human HuH7 cells assessed as effect on GSTA1 expression at 10 uM after 24 hrs by qRT-PCR analysis; type: cell-based; summary of the method: as §2
[10] = molecular target: T2, Aryl hydrocarbon receptor; assay: Agonist activity at AhR in human A549 cells assessed as increase in ALDH3A1 expression at 10 uM after 24 hrs by q-RT-PCR analysis; type: cell-based; details: a549, 24 h; summary of the method: as §4
[11] = molecular target: T4, CYP1B1 (via AhR) (Homo sapiens, UniProt P35869); assay: Agonist activity at AhR in human HuH7 cells assessed as increase in CYP1B1 expression at 10 uM after 24 hrs by microarray analysis relative to control; type: ADME, cell-based; details: read-out: FC; summary of the method: as §3
T4 sequence (P35869 whole entry): T1 sequence (P35869 whole entry)

[12] = system: Huh-7; assay: Effect on AhR expression in human HuH7 cells at 0.5 uM after 24 hrs by qRT-PCR analysis; type: ADME, cell-based; details: huh-7, 24 h; summary of the method: as §2
[13] = molecular target: T2, Aryl hydrocarbon receptor; assay: Agonist activity at AhR in human A549 cells assessed as increase in CYP1B1 expression at 0.5 uM after 24 hrs by RT-qPCR analysis; type: ADME, cell-based; details: a549, 24 h; summary of the method: as §4
[14] = system: A549; assay: Effect on XAP2 expression in human A549 cells at 0.5 uM after 24 hrs by qRT-PCR analysis; type: ADME, cell-based; details: a549, 24 h; summary of the method: as §4
[15] = molecular target: T2, Aryl hydrocarbon receptor; assay: Agonist activity at AhR in human HuH7 cells assessed as effect on ALDH3A1 expression at 0.5 uM after 24 hrs by q-RT-PCR analysis; type: cell-based; summary of the method: as §2
[16] = molecular target: T2, Aryl hydrocarbon receptor; assay: Agonist activity at AhR in human A549 cells assessed as increase in UGT1A expression at 0.5 uM after 24 hrs by RT-qPCR analysis; type: ADME, cell-based; details: a549, 24 h; summary of the method: as §4
[17] = molecular target: T4, CYP1B1 (via AhR); assay: Agonist activity at AhR in human HuH7 cells assessed as increase in CYP1B1 expression at 0.5 uM after 24 hrs by microarray analysis relative to control; type: ADME, cell-based; details: read-out: FC; summary of the method: as §3
[18] = system: Huh-7; assay: Effect on XAP2 expression in human HuH7 cells at 0.5 uM after 24 hrs by qRT-PCR analysis; type: ADME, cell-based; details: huh-7, 24 h; summary of the method: as §2
[19] = system: A549; assay: Effect on AhR expression in human A549 cells at 0.5 uM after 24 hrs by qRT-PCR analysis; type: ADME, cell-based; details: a549, 24 h; summary of the method: as §4
[20] = molecular target: T2, Aryl hydrocarbon receptor; assay: Agonist activity at AhR in human HuH7 cells assessed as effect on GSTA1 expression at 0.5 uM after 24 hrs by qRT-PCR analysis; type: cell-based; summary of the method: as §2
[21] = molecular target: T2, Aryl hydrocarbon receptor; assay: Agonist activity at AhR in human HuH7 cells assessed as increase in UGT1A expression at 0.5 uM after 24 hrs by RT-qPCR analysis; type: ADME, cell-based; summary of the method: as §2
[22] = molecular target: T2, Aryl hydrocarbon receptor; assay: Agonist activity at AhR in human A549 cells assessed as increase in CYP1A1 expression at 0.5 uM after 24 hrs by RT-qPCR analysis; type: ADME, cell-based; details: a549, 24 h; summary of the method: as §4
[23] = molecular target: T3, CYP1A1 (via AhR); assay: Agonist activity at AhR in human HuH7 cells assessed as increase in CYP1A1 expression at 0.5 uM after 24 hrs by microarray analysis relative to control; type: ADME, cell-based; details: read-out: FC; summary of the method: as §3

`O=C1Nc2ccccc2/C1=C/c1nc2ccccc2c(=O)[nH]1` was tested, and the fold induction at 24 h, 10 µM [1] was at most 17, the Activity [2] was “Active” and the Activity [3] was “Active”. The Activity [4] was “Dose-dependent effect”, the fold induction at 24 h, 10 µM [5] was 10.5 and the “fold change (FC)” value [6] was 0.65. The Activity [7] was “Active”, the EC50 [8] was 31.3 µM and the Activity [9] was “Not Active”. The Activity [10] was “Active” and the fold induction at 24 h, 10 µM [11] was 8.6.
With `O=C1Nc2ccccc2/C1=C\c1nnc2ccccc2c1Cl` the Activity [12] was “Not Active”, the Activity [13] was “Active” and the Activity [14] was “Not Active”. The Activity [15] was “Active”, the Activity [16] was “Active” and the fold induction at 24 h, 0.5 µM [17] was 1.35. The Activity [4] was “Dose-dependent effect”, the Activity [18] was “Not Active” and the Activity [19] was “Not Active”. The EC50 [8] was 9.6 µM, the Activity [20] was “Not Active” and the Activity [21] was “Active”. For the same compound, the Activity [22] was “Active” and the fold induction at 24 h, 0.5 µM [23] was 3.28.
